Tests used:
PGK1 [1] = target: T1, PGK1 (Homo sapiens, UniProt P00558); test: PGK1 and GAPDH coupled enzyme assay, IC50 determination; format: biochemical
T1 sequence (P00558 1-417): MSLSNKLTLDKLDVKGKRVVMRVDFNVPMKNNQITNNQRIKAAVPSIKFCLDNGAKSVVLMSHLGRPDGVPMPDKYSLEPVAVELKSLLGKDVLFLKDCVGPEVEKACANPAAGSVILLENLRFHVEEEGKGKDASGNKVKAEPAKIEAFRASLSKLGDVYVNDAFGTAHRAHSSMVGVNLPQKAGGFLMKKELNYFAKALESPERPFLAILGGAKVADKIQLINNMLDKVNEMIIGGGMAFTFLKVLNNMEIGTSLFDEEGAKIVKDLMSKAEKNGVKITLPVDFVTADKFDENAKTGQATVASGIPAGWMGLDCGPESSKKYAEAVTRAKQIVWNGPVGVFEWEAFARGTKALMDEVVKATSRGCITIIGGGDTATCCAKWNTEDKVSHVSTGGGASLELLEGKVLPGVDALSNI
Outline: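 His-tagged PGK1 was expressed from pET28a in E. coli BL21(DE3) pLysS (0.4 mmol/L IPTG, 3 h) and nickel-purified. PGK1 at 0.4 nmol/L was preincubated with test compound (DMSO, various concentrations) for 10 min at room temperature with shaking. OD340 was read every 15 s for 15 min at 37 °C; V0 came from the first 3 min, and inhibition was expressed as % of the DMSO V0.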

[2] = test system: LPS-induced IL-1β, IL-6, TNFα; conditions: cited from earlier work; for pro-inflammatory cytokine production: PKM2-targeted compounds
PGK1 [3] = target: T1, PGK1; test: Steady-state kinetic assay in the presence of gradient compound concentrations; format: biochemical
PGK1 [4] = target: T1, PGK1; test: Protein thermal shift assay; format: binding; conditions: Figs. S1I-J
Outline: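 Recombinant PGK1 at 3 μmol/L was mixed with 5× SYPRO Orange and test compound or DMSO in 20 μL of 50 mmol/L HEPES pH 7.4, 150 mmol/L NaCl, 1 mmol/L DTT. Fluorescence was followed during thermal melting in a real-time PCR instrument, and Tm was derived with the instrument's thermal-shift software.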

PGK1 [5] = conditions: read-out: IC50 (reported); reported as a PGK1 inhibitor; cited from earlier work

In the case of CN(C)C(=O)CCSC(SCCC(=O)O)c1cccc(/C=C/c2ccc3ccc(Cl)cc3n2)c1 (stereo not shown) [MK-571], the IC50 (PGK1 [1]) is reported as 25.2 µM.

For c1cc(-c2cnn3cc(-c4ccc(OCCN5CCCCC5)cc4)cnc23)ccn1 [dorsomorphin], the IC50 (PGK1 [1]) was 6.72 µM.

In the case of Nc1cccc(S(=O)(=O)N2CCCN(S(=O)(=O)c3ccc4c(c3)OCCO4)CC2)c1 [DASA-58], the pro-inflammatory cytokine production [2] is listed as “only inhibit IL-1β production”.

In the case of CCOC(=O)c1nc2cc(Cl)c(Cl)cc2nc1N1CCCN(C(=O)CC)CC1 [LTP-10, ethyl 6,7-dichloro-3-(4-propionyl-1,4-diazepan-1-yl)quinoxaline-2-carboxylate], the IC50 (PGK1 [1]) is reported as 2.3 µM, the Ki (PGK1 [3]; Ki, ATP competitive, varying ATP, saturating 3-PG, competitive model) is reported as 2.59 ± 0.01 µM and the “mode of inhibition versus ATP” value (PGK1 [3]; Km of ATP increases, Vmax unchanged) is reported as “ATP competitive inhibitor”. For the same compound, the “mode of inhibition versus 3-PG” value (PGK1 [3]; Vmax decreases, Km of 3-PG unchanged) was “noncompetitive inhibition” and the PGK1 thermal stability (PGK1 [4]) was “stabilized”.

In the case of OCC1OC(O)CC(O)C1O (stereo not shown) [Compound 2-DG], the “LPS-induced IL-1β” value ([2]; previous studies) is given as “blocks” and the “transcription of IL-6 and TNFα” value ([2]; previous studies) is given as “unaffected”.

In the case of CC(C)[C@H](CO)Nc1nc(Nc2cccc(Cl)c2)c2ncn(C(C)C)c2n1 [purvalanol A], the IC50 (PGK1 [1]) is given as 1.96 µM and the IC50 (PGK1 [5]) is given as 2.5 µM.

In the case of Cn1c2cc([S+](C)[O-])sc2c2cnn(Cc3cccc(N)c3)c(=O)c21 (stereo not shown) [TEPP-46], the pro-inflammatory cytokine production [2] is listed as “only inhibit IL-1β production”.

Reference: PMC9643279 (Acta Pharmaceutica Sinica. B, 2022)
